Laboratory results: ChEMBL document CHEMBL1129282, “High-affinity partial agonist imidazo[1,5-a]quinoxaline amides, carbamates, and ureas at the gamma-aminobutyric acid A/benzodiazepine receptor complex” (J Med Chem, 1996)
Activity calls are given as the source filed them.

Columns and labels:
Mus musculus [1] = assay: In vivo antagonistic activity against benzodiazepine in mice after ip administration; assay type: functional
How it was run: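 Male CF-1 mice injected ip simultaneously with triazolam 1 mg/kg and test compound starting at […], in 0.25% aqueous methyl cellulose. Loss of traction scored 15 min later. Absence of triazolam effect indicated antagonism; lower doses at 0.5 log intervals then tested to establish ED50.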

[2] = molecular target: GABA-A receptor; anion channel; assay: Inhibition of [3H]flunitrazepam binding to GABA-A receptor of rat cortical membranes; assay type: cell membranes, Membrane
[3] = molecular target: GABA-A receptor; anion channel (Rattus norvegicus) (UniProt O09028+P15431+P18506+P18508+P19969+P20236+P23574+P23576+P28471+P28473+P30191+P62813+P63079+P63138+Q91ZM7+Q9ES14); conditions: Brain, Brain membranes
Rattus norvegicus [4] = species: Rattus norvegicus; assay: In vitro [36Cl]-uptake in rat cerebrocortical synaptoneurosomes; assay type: functional; design: unit not given here
How it was run: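 Rat cerebrocortical synaptoneurosomes (1 mg protein) preincubated 5 min at 30 °C, then mixed with medium containing 0.2 µCi Na36Cl/mL, 118 mM NaCl, 5 mM KCl, 1.8 mM MgSO4, 20 mM Hepes/Tris pH 7.0, ± drug (methanol ≤0.4%). Uptake stopped after 5 s with ice-cold buffer, rapid filtration, four washes, radioactivity counted.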

Mus musculus [5] = species: Mus musculus; assay: Acute electroshock physical dependence activity was evaluated; A=Active; assay type: functional, organism-based
How it was run: (§1)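 Male CF-1 mice, 10/group, dosed sc twice daily (0800, and 1600 at twice the 0800 dose) for 3 days. 24 h after last dose, iv flumazenil 2.5 mg/kg in 5% aqueous N,N-dimethylacetamide. Electroshock seizure threshold (MA50) measured 5 min later versus saline-treated, flumazenil-injected controls. Compound scored active if threshold lowered beyond control interval.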

Mus musculus [6] = assay: Ethanol potentiation activity was measured as loss of righting reflex in male CF-1 mice after oral administration; assay type: functional
Mus musculus [7] = assay: Ethanol potentiation activity was measured as loss of traction response in male CF-1 mice after oral administration; assay type: functional
Rattus norvegicus [8] = assay: Antagonistic activity against metrazole-induced clonic convulsions in rat after ip injection; assay type: functional
Mus musculus [9] = species: Mus musculus; assay: Acute electroshock physical dependence activity was evaluated; IA=Inactive; assay type: functional, organism-based; how it was run: as §1

Row | SMILES | ED50 (Mus musculus [1]) | Ki [2] | [35S] TBPS shift [3] | 36Cl- uptake (Rattus norvegicus [4]) | Activity (Mus musculus [5]) | ED50 (Mus musculus [6]) | ED50 (Mus musculus [7]) | ED50 (Rattus norvegicus [8]) | Activity (Mus musculus [9])
1 | CNC(=O)N1Cc2c(-c3noc(C4CC4)n3)ncn2-c2ccccc21 | 22 mg/kg | 2.8 nM | 0.95 | 0.53 | Active | 11 mg/kg | 2.7 mg/kg | 11 mg/kg | 
2 | CCSC(=O)N1Cc2c(-c3noc(C4CC4)n3)ncn2-c2ccccc21 |  | 2.1 nM | 1.1 | 1.1 |  |  |  | 1.3 mg/kg | 
3 | CSC(=O)N1c2ccccc2-n2cnc(-c3noc(C4CC4)n3)c2C1(C)C |  | 5.1 nM | 0.8 | 1 |  |  |  | > 50 mg/kg | 
4 | O=C(N1CCCC1)N1Cc2c(-c3noc(C4CC4)n3)ncn2-c2ccc(Cl)cc21 | > 30 mg/kg | 1.1 nM | 0.93 |  |  | > 30 mg/kg | 0.4 mg/kg | 0.6 mg/kg | inactive
5 | CC(C)(C)OC(=O)N1Cc2c(-c3noc(C4CC4)n3)ncn2-c2ccccc21 |  |  | 2.9 |  |  |  |  | 0.06 mg/kg | 
6 | CN(C)C(=O)N1Cc2c(-c3noc(C4CC4)n3)ncn2-c2ccc(Cl)cc21 |  | 3.7 nM | 0.88 |  |  |  |  |  | 
7 | CN(C)C(=O)N1Cc2c(-c3noc(C4CC4)n3)ncn2-c2cccc(F)c21 | 4 mg/kg | 0.89 nM | 0.84 | 0.6 | Active | > 30 mg/kg | 3 mg/kg | 21 mg/kg | 
8 | CCN(CC)C(=O)N1Cc2c(-c3noc(C4CC4)n3)ncn2-c2ccccc21 | 4 mg/kg | 0.85 nM | 0.82 | 0.62 |  | > 30 mg/kg | > 30 mg/kg | 15 mg/kg | inactive
9 | NC(=O)N1Cc2c(-c3noc(C4CC4)n3)ncn2-c2ccccc21 |  | 7.2 nM | 0.61 | 0.75 |  |  |  | 13 mg/kg | 
10 | CC(C)(C)c1nc(-c2ncn3c2CN(C(=O)N2CCCC2)c2ccccc2-3)no1 |  | 14.7 nM | 0.76 | 1.2 |  |  |  | 18 mg/kg | 
11 | CC(C)OC(=O)N1Cc2c(-c3noc(C4CC4)n3)ncn2-c2ccccc21 |  | 1.8 nM | 1.1 |  |  |  |  | 1.9 mg/kg | 
12 | COC(=O)N1c2ccccc2-n2cnc(-c3noc(C4CC4)n3)c2C1(C)C |  |  | 0.8 | 0.4 |  |  |  | > 50 mg/kg | 
13 | O=C(N1Cc2c(-c3noc(C4CC4)n3)ncn2-c2ccccc21)C(F)(F)F |  | 143 nM | 0.73 |  |  |  |  | 35 mg/kg | 
14 | CNC(=O)N1c2ccccc2-n2cnc(-c3noc(C4CC4)n3)c2C1(C)C |  | 21 nM | 0.71 | 0.67 |  |  |  | > 50 mg/kg | 
15 | CN(C)C(=O)N1Cc2c(-c3noc(C4CC4)n3)ncn2-c2ccc(F)cc21 |  | 0.61 nM | 0.99 | 0.95 |  |  |  |  | 
16 | CN(C)C(=O)N1c2ccccc2-n2cnc(-c3noc(C4CC4)n3)c2C1(C)C |  | 3.1 nM | 0.97 | 0.34 |  |  |  | > 50 mg/kg | 
17 | CCc1nc(-c2ncn3c2CN(C(=O)N2CCCC2)c2ccccc2-3)no1 |  | 0.65 nM | 0.39 | 0.25 |  |  |  | > 50 mg/kg | 
18 | CN(C)C(=O)N1Cc2c(-c3noc(C4CC4)n3)ncn2-c2cccc(Cl)c21 |  | 0.71 nM | 0.62 | 0.83 |  |  |  | > 50 mg/kg | 
19 | CSC(=O)N1Cc2c(-c3noc(C4CC4)n3)ncn2-c2ccccc21 | > 30 mg/kg | 1.3 nM | 0.92 | 0.73 | Active | > 30 mg/kg | 0.3 mg/kg | 6.2 mg/kg | 

Row | SMILES | ED50 (Mus musculus [1]) | Ki [2] | [35S] TBPS shift [3] | 36Cl- uptake (Rattus norvegicus [4]) | Activity (Mus musculus [5]) | ED50 (Mus musculus [6]) | ED50 (Mus musculus [7]) | ED50 (Rattus norvegicus [8]) | Activity (Mus musculus [9])
20 | O=C(N1CCCC1)N1Cc2c(-c3noc(C4CC4)n3)ncn2-c2ccccc21 |  | 0.45 nM | 0.41 | 0.5 |  |  |  | 0.24 mg/kg | 
21 | O=C(Nc1ccccc1)N1Cc2c(-c3noc(C4CC4)n3)ncn2-c2ccccc21 |  | 16 nM | 1.3 | 0.29 |  |  |  | > 50 mg/kg | 
22 | CC1(C)c2c(-c3noc(C4CC4)n3)ncn2-c2ccc(Cl)cc2N1C(=O)N1CCCC1 | 9 mg/kg | 3.3 nM | 0.67 | 1.04 |  | > 30 mg/kg | 0.2 mg/kg | 35 mg/kg | inactive
23 | CC1(C)c2c(-c3noc(C4CC4)n3)ncn2-c2ccccc2N1C(=O)N1CCCC1 |  | 2.9 nM | 0.84 | 0.5 |  |  |  | > 50 mg/kg | 
24 | O=C(Sc1ccccc1)N1Cc2c(-c3noc(C4CC4)n3)ncn2-c2ccccc21 |  | 11 nM | 1.1 | 0.5 |  |  |  | > 50 mg/kg | 
25 | COC(=O)N1Cc2c(-c3noc(C4CC4)n3)ncn2-c2ccccc21 |  | 1.5 nM | 0.7 |  |  |  |  | 4.4 mg/kg | 
26 | O=C(c1ccco1)N1Cc2c(-c3noc(C4CC4)n3)ncn2-c2ccccc21 |  | 0.43 nM | 0.98 | 0.55 |  |  |  | 21 mg/kg | 
27 | O=C(N1CCCC1)N1Cc2c(-c3noc(C4CC4)n3)ncn2-c2ccc(F)cc21 |  | 0.56 nM | 1.25 | 0.69 |  |  |  | > 50 mg/kg | 
28 | O=C(c1ccc[nH]1)N1Cc2c(-c3noc(C4CC4)n3)ncn2-c2ccccc21 |  | 1.1 nM | 0.92 | 1.1 |  |  |  | 4.4 mg/kg | 
29 | O=C(N1CCCC1)N1Cc2c(-c3noc(C4CC4)n3)ncn2-c2cccc(F)c21 |  | 0.64 nM | 1 | 0.59 |  |  |  | > 50 mg/kg | 
30 | CC1(C)c2c(-c3noc(C4CC4)n3)ncn2-c2ccccc2N1C(N)=O |  | 86 nM | 0.6 | 0.22 |  |  |  | > 50 mg/kg | 
31 | O=C(N1CCCC1)N1Cc2c(-c3noc(C4CC4)n3)ncn2-c2cccc(Cl)c21 |  |  | 0.6 | 0.56 |  |  |  | > 50 mg/kg | 
32 | CC(=O)N1c2ccccc2-n2cnc(-c3noc(C4CC4)n3)c2C1(C)C |  |  | 0.7 |  |  |  |  | 30 mg/kg | 
33 | CC(C)c1nc(-c2ncn3c2CN(C(=O)N2CCCC2)c2ccccc2-3)no1 | > 30 mg/kg | 1.1 nM | 0.69 | 0.4 |  | > 30 mg/kg | 17 mg/kg | 11 mg/kg | inactive
34 | O=C(c1ccccn1)N1Cc2c(-c3noc(C4CC4)n3)ncn2-c2ccccc21 |  | 1.1 nM | 0.27 |  |  |  |  | > 50 mg/kg | 
35 | CN(C)C(=O)N1c2cc(Cl)ccc2-n2cnc(-c3noc(C4CC4)n3)c2C1(C)C |  | 3.1 nM | 0.79 | 1.33 | Active | 17 mg/kg | 3 mg/kg | 7.4 mg/kg | 
36 | CC(C)NC(=O)N1Cc2c(-c3noc(C4CC4)n3)ncn2-c2ccccc21 |  | 3.4 nM | 1.1 |  |  |  |  | 11 mg/kg | 
37 | O=C(N1CCOCC1)N1Cc2c(-c3noc(C4CC4)n3)ncn2-c2ccccc21 |  | 0.81 nM | 0.84 | 0.15 |  |  |  | 0.84 mg/kg | 
